Results: ChEMBL document CHEMBL1821614, “Synthesis and biological evaluation of novel Mannich bases of 2-arylimidazo[2,1-b]benzothiazoles as potential anti-cancer agents” (Eur J Med Chem, 2011)
The source made the active and inactive calls. No cut-off for these calls is given here.

Experiments:
[1] = Cytotoxicity against human HEK cells after 24 hrs by MTT assay; type: cell-based; conditions: HEK293, 24 h
[2] = test system: HepG2; experiment: Cytotoxicity against human HepG2 cells after 24 hrs by MTT assay; type: functional, cell-based; conditions: HepG2, 24 h
Procedure, shortened: (§1)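 Cells were grown in DMEM with 10% FCS, penicillin and streptomycin at 37 °C under 5% CO2. They were seeded at 10,000 cells/well, left overnight, then treated 24 h. Medium was replaced with fresh medium, MTT was added and plates were held 2 h at 37 °C. Absorbance was read at 570 nm. Single-point runs used 4 µM. Data come from three independent experiments as mean ± S.D.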

[3] = test system: MCF7; experiment: Cytotoxicity against human MCF7 cells after 24 hrs by MTT assay; type: functional, cell-based; conditions: MCF7, 24 h; procedure, shortened: as §1
[4] = test system: HeLa; experiment: Cytotoxicity against human HeLa cells after 24 hrs by MTT assay; type: functional, cell-based; procedure, shortened: as §1
[5] = test system: HepG2; experiment: Selectivity ratio of IC50 for human HEK cells to IC50 for human HepG2 cells
Procedure, shortened: (§2)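 Selectivity index was calculated as the MTT IC50 in normal HEK cells divided by the IC50 in the given cancer line.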

[6] = test system: MCF7; experiment: Selectivity ratio of IC50 for human HEK cells to IC50 for human MCF7 cells; procedure, shortened: as §2
[7] = test system: HeLa; experiment: Selectivity ratio of IC50 for human HEK cells to IC50 for human HeLa cells; procedure, shortened: as §2
[8] = test system: HepG2; experiment: Induction of cell cycle arrest in human HepG2 assessed as accumulation at G0/G1-phase at 4 uM after 24 hrs by propidium iodide staining based FACS analysis; type: functional
Procedure, shortened: (§3)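 HepG2 cells were seeded at 5 × 10^5 per 60 mm dish and grown 24 h. Compound was added at 4 µM for a further 24 h. Cells were harvested with trypsin-EDTA, fixed in ice-cold 70% ethanol 30 min at 4 °C and treated with RNase A 30 min at 37 °C. They were stained with propidium iodide/citrate/Triton X-100 solution and phase distribution was read by flow cytometry.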

[9] = test system: HepG2; experiment: Induction of cell cycle arrest in human HepG2 assessed as accumulation at S-phase at 4 uM after 24 hrs by propidium iodide staining based FACS analysis; type: functional; procedure, shortened: as §3
[10] = test system: HepG2; experiment: Induction of cell cycle arrest in human HepG2 assessed as accumulation at G2/M-phase at 4 uM after 24 hrs by propidium iodide staining based FACS analysis; type: functional; procedure, shortened: as §3
[11] = test system: HepG2; experiment: Cytotoxicity against human HepG2 cells at 4 uM after 24 hrs by MTT assay; type: functional, cell-based; procedure, shortened: as §1
[12] = test system: MCF7; experiment: Cytotoxicity against human MCF7 cells at 4 uM after 24 hrs by MTT assay; type: functional, cell-based; procedure, shortened: as §1
[13] = test system: HeLa; experiment: Cytotoxicity against human HeLa cells at 4 uM after 24 hrs by MTT assay; type: functional, cell-based; procedure, shortened: as §1

Compound	IC50 [1]	IC50 [2]	IC50 [3]	IC50 [4]	Ratio IC50 [5]	Ratio IC50 [6]	Ratio IC50 [7]	Activity [8]	Activity [9]	Activity [10]	Activity [11]	Activity [12]	Activity [13]
CCN(CC)CCOc1cccc(-c2cn3c(n2)sc2ccccc23)c1.Cl.Cl	17.5 µM	2.02 µM	3.59 µM	4.3 µM	8.663	4.87	4.069	64.19%	13.37%	22.43%	Active	Active	Active
Cc1ccc2c(c1)sc1nc(-c3ccccc3)c(CN3CCOCC3)n12	19 µM	3.29 µM	3.8 µM	7.59 µM	5.78	5	2.5	70.89%	8.2%	20.9%	Active	Active	Active
Cc1ccc2c(c1)sc1nc(-c3ccccc3)c(CN3CCCC3)n12	17.5 µM	3.6 µM	3.8 µM	8.09 µM	4.86	4.6	2.163	73.97%	7.13%	18.95%	Active	Active	Active
CCOc1ccc2c(c1)sc1nc(-c3ccccc3)c(CN3CCOCC3)n12	21 µM	3.52 µM	4.2 µM	5.89 µM	5.97	5	3.57	73.54%	5.99%	20.46%	Active	Active	Active
